Measurements taken from publication PMC12166256 (Clinical Pharmacology and Therapeutics, 2025).
Marks after values point to notes of the source that are not given here.

Assay: MAD study: plasma and urine pharmacokinetics
Format: in vivo, human
Outline: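 Healthy males got oral doses for 14 days: 100 mg once daily fasted, or 100, 200 or 300 mg twice daily fed. Plasma was drawn pre-dose and […] on Day 1, pre-dose and at 3 h on Days 4, 7 and 12, and up to 120 h after the final Day 14 morning dose. Urine was collected over 24 h at steady state. LC–MS/MS, LLOQ 2 ng/mL; non-compartmental analysis.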

[1] = MAD 24-hour urine Day 13, 100 mg BID fed
[2] = MAD 24-hour urine Day 13, 100 mg QD fasted
[3] = MAD 24-hour urine Day 13, 200 mg BID fed
[4] = MAD 24-hour urine Day 13, 300 mg BID fed
[5] = MAD Day 1 first dose, 100 mg BID fed
[6] = MAD Day 1 first dose, 100 mg QD fasted
[7] = MAD Day 1 first dose, 100 mg QD fasted, calculated by extrapolation
[8] = MAD Day 1 first dose, 200 mg BID fed
[9] = MAD Day 1 first dose, 300 mg BID fed
[10] = MAD Day 14, 100 mg BID fed, n = 6

SMILES: CN1C(=O)c2cccc(OC(F)F)c2[C@H]2C[C@@H]1c1nc3ccc(-c4cnc(C5(N)CCC5)nc4)cc3n12 [Balinatunfib]
- time to steady state (90% CI) (BID dosing, fed): 5.45 (5.36–5.92) days
- Fe0-24 (fraction of dose excreted unchanged in urine), mean ± SD [1]: 9.41 ± 4.66%
- Fe0-24, geometric mean [1]: (8.18) [50] %
- Fe0-24 (fraction of dose excreted unchanged in urine), mean ± SD [2]: 9.07 ± 1.85%
- Fe0-24, geometric mean [2]: (8.91) [20] %
- Fe0-24 (fraction of dose excreted unchanged in urine), mean ± SD [3]: 11.9 ± 3.54%
- Fe0-24, geometric mean [3]: (11.4) [30] %
- Fe0-24 (fraction of dose excreted unchanged in urine), mean ± SD [4]: 15.6 ± 4.40%
- Fe0-24, geometric mean [4]: (15.0) [28] %
- AUC0-12, geometric mean [5]: (324) [53] ng·h/mL
- AUC0-12, mean ± SD [5]: 364 ± 194 ng·h/mL
- C av, geometric mean [5]: (27.0) [53] ng/mL
- C av, mean ± SD [5]: 30.4 ± 16.2 ng/mL
- C max, geometric mean [5]: (38.1) [50] ng/mL
- C max, mean ± SD [5]: 42.6 ± 21.2 ng/mL
- t max, median (min, max) [5]: 6.00 (2.00, 8.00) h
- AUC0-12, geometric mean [6]: (527) [35] ng·h/mL
- AUC0-12, mean ± SD [6]: 559 ± 194 ng·h/mL
- C av, geometric mean [6]: (28.1) [32] ng/mL
- C av, mean ± SD [6]: 29.5 ± 9.33 ng/mL
- C max, geometric mean [6]: (83.1) [38] ng/mL
- C max, mean ± SD [6]: 88.6 ± 34.0 ng/mL
- t max, median (min, max) [6]: 3.00 (3.00, 3.00) h
- AUC0-24, geometric mean [7]: 674 ng·h/mL
- AUC0-24, mean ± SD [7]: 708 ± 224 ng·h/mL
- AUC0-12, geometric mean [8]: (1,080) [31] ng·h/mL
- AUC0-12, mean ± SD [8]: 1,130 ± 354 ng·h/mL
- C av, geometric mean [8]: (90.3) [31] ng/mL
- C av, mean ± SD [8]: 94.5 ± 29.5 ng/mL
- C max, geometric mean [8]: (132) [32] ng/mL
- C max, mean ± SD [8]: 139 ± 43.9 ng/mL
- t max, median (min, max) [8]: 5.00 (2.00, 6.00) h
- AUC0-12, geometric mean [9]: (2,180) [32] ng·h/mL
- AUC0-12, mean ± SD [9]: 2,280 ± 725 ng·h/mL
- C av, geometric mean [9]: (182) [32] ng/mL
- C av, mean ± SD [9]: 190 ± 60.4 ng/mL
- C max, geometric mean [9]: (268) [31] ng/mL
- C max, mean ± SD [9]: 278 ± 85.4 ng/mL
- t max, median (min, max) [9]: 4.00 (3.00, 6.00) h
- AUC0-tau, geometric mean (MAD Day 14, 100 mg BID fed): (1,690) [48] ng·h/mL
- AUC0-tau, mean ± SD (MAD Day 14, 100 mg BID fed): 1,860 ± 892 ng·h/mL
- C av, geometric mean (MAD Day 14, 100 mg BID fed): (141) [48] ng/mL
- C av, mean ± SD (MAD Day 14, 100 mg BID fed): 155 ± 74.4 ng/mL
- C max, geometric mean (MAD Day 14, 100 mg BID fed): (173) [46] ng/mL
- C max, mean ± SD (MAD Day 14, 100 mg BID fed): 189 ± 86.3 ng/mL
- C trough, geometric mean (MAD Day 14, 100 mg BID fed): (122) [52] ng/mL
- C trough, mean ± SD (MAD Day 14, 100 mg BID fed): 136 ± 70.8 ng/mL
- CLss/F, geometric mean (MAD Day 14, 100 mg BID fed): (59.1) [44] L/h
- CLss/F, mean ± SD (MAD Day 14, 100 mg BID fed): 64.6 ± 28.2 L/h
- FLrel (relative fluctuation), geometric mean (MAD Day 14, 100 mg BID fed): (46.1) [20] %
- R ac (accumulation ratio), mean ± SD (MAD Day 14, 100 mg BID fed): 5.46 ± 0.951
- R ac Cmax (accumulation ratio based on C max), mean ± SD (MAD Day 14, 100 mg BID fed): 4.77 ± 0.730
- R ac, geometric mean (MAD Day 14, 100 mg BID fed): (5.38) [17]
- V z/F, geometric mean (MAD Day 14, 100 mg BID fed): (2,250) [51] L
- t max, median (min, max) (MAD Day 14, 100 mg BID fed): 3.00 (1.00, 4.00) h
- t 1/2z, geometric mean [10]: (23.6) [13] h
- t 1/2z, mean ± SD [10]: 23.8 ± 3.18 ^g h
- AUC0-tau, geometric mean (MAD Day 14, 100 mg QD fasted): (1,680) [27] ng·h/mL
- AUC0-tau, mean ± SD (MAD Day 14, 100 mg QD fasted): 1,750 ± 471 ng·h/mL
- C av, geometric mean (MAD Day 14, 100 mg QD fasted): (70.0) [27] ng/mL
- C av, mean ± SD (MAD Day 14, 100 mg QD fasted): 72.9 ± 19.6 ng/mL
- C max, geometric mean (MAD Day 14, 100 mg QD fasted): (153) [31] ng/mL
